Fam108B inh – blocks mouse Fam108B hydrolase in RBBP9 counter-screen; recombinant Fam108B, FP-Rh probe fluorescence polarization; inhibition, % at 9.51 µM; 0.33% of 300,000 active;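 active = inhibition above the screen mean inhibition plus 3 SD, computed separately per campaign, cut at about 18% in these data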;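 also: inhibitors lower polarization as less probe binds the enzyme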
PME-1 inh – blocks human protein phosphatase methylesterase 1; Q9Y570; recombinant PME-1, FP-Rh probe fluorescence polarization; inhibition, % at 5.9 µM; 0.53% of 320,000 active; AID 2130;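 active = inhibition above the campaign mean of all compounds plus 3 SD, cut at about 26% in these data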;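 also: competitive labeling of PME-1 active site by serine hydrolase directed probe; 0% = PME-1 with DMSO and 100% = wells lacking PME-1 enzyme; inhibitors block probe labeling so polarization falls and inhibition rises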
PAD4 FP inh – blocks human protein arginine deiminase 4; Q9UM07; recombinant PAD4, RCA probe fluorescence polarization; inhibition, % at 6.36 µM; 0.41% of 330,000 active;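 active = percent inhibition above a cutoff equal to the mean of all tested compounds plus 3 SD, cut at about 15% in these data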;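 also: 0% = PAD4 with RCA probe and DMSO and 100% = probe without PAD4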
LYPLA2 counter – LYPLA2 (human) inhibition in PME1 counter-screen. O95372. recombinant LYPLA2, FP-Rh probe fluorescence polarization. inhibition, % at 5.9 µM. 0.38% of 320,000 active. AID 2177;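 active = inhibition above the screen-wide mean plus 3 SD, limit set per campaign, cut at about 26% in these data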;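 also: 0% = LYPLA2 with DMSO and 100% = wells lacking LYPLA2 enzyme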
Target sequence (O95372 whole entry, looked up): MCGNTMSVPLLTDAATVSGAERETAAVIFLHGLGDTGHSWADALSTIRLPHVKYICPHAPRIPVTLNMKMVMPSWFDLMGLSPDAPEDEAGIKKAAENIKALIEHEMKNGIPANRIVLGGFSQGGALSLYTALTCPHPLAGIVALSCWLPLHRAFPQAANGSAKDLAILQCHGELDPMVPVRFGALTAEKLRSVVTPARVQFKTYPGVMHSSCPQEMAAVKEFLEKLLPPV
RBBP9 inh – human RBBP9 hydrolase inhibition | O75884 | inhibition, % at 7.94 µM | recombinant RBBP9, FP-Rh probe fluorescence polarization | 0.2% of 220,000 active;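 active = inhibition above the campaign mean of all tested compounds plus 3 SD, cut at about 14% in these data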;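 also: plate controls were DMSO wells with RBBP9 for no effect and wells lacking RBBP9 protein for full effect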
Target sequence (O75884 whole entry, looked up): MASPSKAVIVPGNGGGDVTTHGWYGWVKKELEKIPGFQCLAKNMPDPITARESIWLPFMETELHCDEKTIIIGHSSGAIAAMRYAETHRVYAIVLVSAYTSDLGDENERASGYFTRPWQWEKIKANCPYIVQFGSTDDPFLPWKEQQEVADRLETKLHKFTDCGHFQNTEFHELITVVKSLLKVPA
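Measured by: FP readout at 525/598 nm; material: recombinant human RBBP9; also added: Serine-hydrolase probe FP-Rh, 375 nM pre-mixing; medium: Tris buffer pH 8.0, NaCl, Pluronic; replication: one well per compound; doses: one concentration, 7.94 µM nominal, 0.794% DMSO; timing: preincubation 30 min plus labeling 45 min at 25 °C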
LYPLA1 inh – LYPLA1 (human) inhibition in PME1 counter-screen. O75608. inhibition, % at 5.9 µM. 0.16% of 320,000 active. recombinant LYPLA1, FP-Rh probe fluorescence polarization;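 active = inhibition above the mean of all tested compounds plus 3 SD, set per campaign, cut at about 14% in these data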;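 also: inhibitors block serine hydrolase probe labeling of LYPLA1 so polarization falls; 0% = enzyme with DMSO and 100% = wells lacking LYPLA1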
Target sequence (O75608 whole entry, looked up): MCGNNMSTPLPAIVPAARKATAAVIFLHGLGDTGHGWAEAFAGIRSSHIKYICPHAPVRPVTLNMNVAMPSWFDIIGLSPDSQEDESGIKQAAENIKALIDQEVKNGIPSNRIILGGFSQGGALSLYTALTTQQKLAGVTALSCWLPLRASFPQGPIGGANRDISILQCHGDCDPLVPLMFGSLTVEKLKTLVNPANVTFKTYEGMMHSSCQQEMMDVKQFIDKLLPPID
Fam108b confirm – Fam108b (mouse) hydrolase inhibition, confirmation assay; AID 1978; shares compounds with Fam108B inh; recombinant Fam108b, FP-Rh probe fluorescence polarization; inhibition, % at 9.51 µM; 44% of 930 active;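 active = inhibition above a limit from the primary screen, the mean over all compounds plus 3 SD, cut at about 19% in these data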;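 also: 0% = median of active Fam108b wells and 100% = catalytically dead S170A mutant; inhibitors free the probe so polarization falls as inhibition rises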
Fam108b inh – mouse ABHD17B inhibition; shares compounds with Fam108B inh; recombinant Fam108b, gel-based ABPP, fluorophosphonate probe; inhibition, % at 20 µM; 44% of 260 active; in the data active = inhibition above about 40%
LYPLA1 confirm – counter-screen for PME1 inhibitors: confirmation of human LYPLA1 inhibitors; shares compounds with LYPLA1 inh; recombinant LYPLA1, FP-Rh probe fluorescence polarization; inhibition, % at 5.9 µM; 69% of 480 active; AID 2233;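 active = mean inhibition across replicates above the hit cutoff set in the primary screen, cut at about 15% in these data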;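 also: loss of FP-Rh probe labeling of LYPLA1 seen as lower polarization; 0% = LYPLA1 with DMSO and 100% = wells lacking LYPLA1 enzyme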
LYPLA2 confirm – counter-screen for PME1 inhibitors: confirmation of human LYPLA2 inhibitors; shares compounds with LYPLA2 counter; 72% of 1,100 active; recombinant LYPLA2, FP-Rh probe fluorescence polarization; inhibition, % at 5.9 µM;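 active = mean inhibition across replicates above the hit cutoff set in the primary screen, cut at about 26% in these data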;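 also: blocked labeling of the enzyme by serine hydrolase FP-Rh probe lowers polarization; 0% = enzyme with DMSO and 100% = wells lacking LYPLA2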
PAD4 confirm – PAD4 (human) inhibition, confirmed. 28% of 1,200 active. shares compounds with PAD4 FP inh. inhibition, % at 6.36 µM. recombinant PAD4, RCA probe fluorescence polarization. AID 488796;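 active = mean inhibition across replicates above the hit cutoff set by the earlier primary screen, cut at about 15% in these data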;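 also: inhibitors block active-site labeling by the probe so polarization falls; 0% = PAD4 with probe and DMSO and 100% = probe without PAD4 enzyme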
Starred values were filed as active, the others as inactive; nt = no result shown; + = active, no number. Only some compounds are listed: those with a hit (about 1.3% of all), similar ones and a draw of the others.

SMILES	Fam108B inh	PME-1 inh	PAD4 FP inh	LYPLA2 counter	RBBP9 inh	LYPLA1 inh	LYPLA1 confirm	others
Nc1cc(C(=O)O)c(N)c2c1C(=O)c1ccccc1C2=O	73*	86*	4	53*	-3	36*	31*	Fam108b confirm=84*;Fam108b inh=40*;LYPLA2 confirm=45*
CN(c1ccc(OCC(=O)N2CCC(C(N)=O)CC2)cc1)S(=O)(=O)c1cccs1	1	6	-4	-2	2	-3	nt
O=[N+]([O-])c1ccc(NN=Cc2cccc(O)c2O)cc1	nt	nt	nt	nt	nt	nt	nt	Fam108b inh=40*
CCOc1ccc(NC(=S)Nc2ccc3nsnc3c2)cc1	80*	52*	76*	90*	-1	66*	5	Fam108b confirm=25*;LYPLA2 confirm=34*
O=C(Nc1cccc([N+](=O)[O-])c1)Nc1cccc([N+](=O)[O-])c1	-5	-7	0	-25	-13	-21	nt
Oc1ccccc1C1Nc2cccc3cccc(c23)N1	60*	46*	-6	2	-1	-12	nt	Fam108b confirm=31*;Fam108b inh=85*
CCOc1ccc(-c2csc(/C(C#N)=C\c3ccc(O)c([N+](=O)[O-])c3)n2)cc1	25*	26	-1	11	0	6	nt	Fam108b confirm=6
CC1(C)CC(=O)C(C=NCCN2CCN(C(=O)c3ccccc3)CC2)=C(O)C1	0	6	-1	3	-7	2	nt
CC(=O)Nc1ccc(NC(=O)C(C)OC(=O)CCc2c[nH]c3ccccc23)cc1 (stereo not drawn)	0	-3	3	-2	nt	0	nt
Clc1cccc(C2Nc3cccc4cccc(c34)N2)c1	18	1	1	-7	nt	-11	nt
O=C(NN=Cc1ccc(O)cc1)c1cccc(NN=Cc2ccc(O)cc2)c1	nt	nt	nt	nt	nt	nt	nt	Fam108b inh=95*
O=C(Nc1cccc(-c2csc(Nc3ccc(Cl)cc3)n2)c1)c1cc([N+](=O)[O-])cc(C(F)(F)F)c1	59*	35*	3	6	nt	-20	nt	Fam108b confirm=68*;Fam108b inh=100*
COc1cccc2c1C(=O)c1c(O)c3c(c(O)c1C2=O)C[C@](O)(C(C)=O)C[C@H]3O[C@@H]1C[C@@H](N)[C@@H](O)[C@@H](C)O1	43*	51*	73*	50*	nt	64*	64*	Fam108b confirm=42*;LYPLA2 confirm=41*
COc1ccc(CN(Cc2cc3cccc(C)c3n3nnnc23)C(=O)N2CCOCC2)cc1	-4	3	0	-1	2	-1	nt
CC(=O)c1ccc(N2CCN(C(=O)CCS(=O)(=O)c3ccc(C)cc3)CC2)cc1	-6	-5	-14	17	-6	5	nt
CCc1ccc(S(=O)(=O)/N=C2\C=C(Nc3ccc(O)cc3)C(=O)c3ccccc32)cc1	20*	40*	52*	4	nt	-12	nt	Fam108b confirm=17;PAD4 confirm=50*
CCCCN(C(=O)c1ccc(NC(=O)C(C)C)cc1)c1ccccc1	0	7	-4	6	-7	-2	nt
O=C(COC(=O)c1ccc(Br)cc1)NCc1ccccc1	2	2	1	4	-5	-1	nt
O=C1c2ccccc2-c2onc3ccc(NCc4ccco4)c1c23	107*	120*	89*	118*	10	98*	100*	Fam108b confirm=135*;Fam108b inh=30;LYPLA2 confirm=121*
NS(=O)(=O)c1ccc(NC2=CC(=O)C(=O)c3ccccc32)cc1	20*	9	28*	2	nt	2	nt	Fam108b confirm=32*;Fam108b inh=0;PAD4 confirm=62*
COc1ccc2ccccc2c1C(O)c1nccn1C (stereo not drawn)	26*	29*	26*	30*	2	24*	15*	Fam108b confirm=55*;Fam108b inh=0;LYPLA2 confirm=9;PAD4 confirm=39*
Cc1ccc(C(=O)N/N=C/c2ccc(-c3ccc(Br)cc3[N+](=O)[O-])o2)o1	19*	53*	0	21	nt	18*	-3	Fam108b confirm=-5
O=C(CN1C(=O)/C(=C/c2ccco2)SC1=S)Nc1ccc(C(=O)O)c(O)c1	2	-57	-27	-26	nt	-11	nt
C/C(=C\c1ccccc1)C(=O)N1CCN(c2cccc(C(F)(F)F)c2)CC1	-2	-4	2	7	0	-1	nt
O=c1[nH]c(Nc2ccccc2)cc2ccccc12	24*	9	65*	7	2	4	nt	Fam108b confirm=37*;Fam108b inh=0;PAD4 confirm=18*
SMILES	Fam108B inh	PME-1 inh	PAD4 FP inh	LYPLA2 counter	RBBP9 inh	LYPLA1 inh	LYPLA1 confirm	others
C=CCn1c(NC(=O)c2ccccc2Cl)c(C#N)c2nc3ccccc3nc21	49*	21	59*	50*	-7	39*	0	Fam108b confirm=2;LYPLA2 confirm=86*;PAD4 confirm=-2
COc1ccc(OC)c(-c2c3cc(O)c(=O)cc-3oc3cc(O)c(O)cc23)c1	73*	59*	55*	77*	-17	85*	-22	Fam108b confirm=110*;LYPLA2 confirm=-83;PAD4 confirm=+
CCCCc1cc(=O)oc2cc(OCc3cc(OC)c(OC)c(OC)c3)c(Cl)cc12	-2	2	1	20	-13	16*	27*
CCCCN(C)C1=CC2=CC(=C(C#N)C#N)CCC2CC1 (stereo not drawn)	6	42*	46*	12	-8	32*	8	PAD4 confirm=21*
CCC(=O)Nc1ccc2c(c1)nc(CCNC(=O)c1ccco1)n2C	0	0	4	-4	nt	-1	nt
Cc1ccc(-n2nc3cc(C)c(N)cc3n2)cc1	5	1	-2	-9	4	-5	nt
O=C(N/N=C/c1cc(Cl)c(O)c(Cl)c1)c1cc2c(ccc3ccccc32)o1	37*	57*	-2	7	nt	24*	9	Fam108b confirm=52*
Cc1ccccc1-c1nc2ccccc2[nH]1	1	6	-1	16	-2	0	nt
CCN1CCc2c(sc(NC(=O)Cc3ccccc3)c2C(N)=O)C1	0	0	-1	-4	nt	-2	nt
Nc1ccc2c(c1)C(=O)C(=O)c1ccccc1-2	66*	38*	82*	95*	-9	87*	81*	LYPLA2 confirm=92*;PAD4 confirm=73*
NC(=O)c1ccc2c(=O)c(O)c(-c3cc(Cl)c(N)c(Cl)c3)[nH]c2c1	9	4	-5	-15	nt	-12	nt
COc1ccc([C@H]2CC(=O)C=C(c3ccc4c(c3)OCCO4)C2)cc1	nt	-1	-11	13	nt	3	nt
Cn1c(CCNC(=O)c2ccco2)nc2cc(NC(=O)c3ccccc3Cl)ccc21	-1	-2	-8	2	nt	1	nt
